Assay results gathered from unrelated publications.
Compare with care: the assays were run in different laboratories.
Target: Casein kinase I isoform epsilon (CSNK1E, Homo sapiens, UniProt P49674)

Compound | test | setting | endpoint | value
Cn1cc(-c2cccc(N3CCc4c(sc5c4CC(C)(C)C5)C3=O)c2CO)cc(Nc2ccncn2)c1=O | enzyme activity, inhibitor | 1 µM | inhibition | 1%
COc1ncccc1-c1cnn2ccc(N3CCN(C(=O)OC(C)C)CC3)nc12 | binding, competition with immobilised ligand | 1 µM | remaining binding | 86%
Cc1nn(C)cc1-c1nc2c(N3CCN(Cc4ccc(Cl)cc4)CC3)c(Cl)cnc2[nH]1 | binding, competition with immobilised ligand | 1 µM | remaining binding | 99%
Nc1ncc(-c2nc(N3CCOCC3)nc(N3CCOCC3)n2)c(C(F)F)n1 | binding, competition with immobilised ligand | 10 µM | remaining binding | 38%
N#CC1(c2ccccn2)CCN(Cc2cc(C(=O)O)c(=O)n3ccccc23)CC1 | cell-free assay, competition with immobilised ligand | 1 µM | remaining binding | 100%
O=c1[nH]c2ccccc2n1C1CCN(Cc2ccc(-c3[nH]c4cc5ncnc5cc4nc3-c3ccccc3)cc2)CC1 | enzyme activity | 0.5 µM | remaining activity | 107%
Cn1cc(-c2cc(F)cc(N3CCn4c(cc5c4CCCC5)C3=O)c2CO)cc(Nc2ccc(N3CCN(C4COC4)CC3)cn2)c1=O | enzyme activity, inhibitor | 0.1 µM | inhibition | 12%
Cn1cncc1[C@@](O)(COc1ccc(C#N)cc1-c1ccc(OC(F)(F)F)cc1)c1ccc(C#N)cc1 | cell-free assay, competition with immobilised ligand | 1 µM | remaining binding | 100%
CC(C)(C)c1cc(C=C(C#N)C#N)cc(Br)c1O | enzyme activity, inhibitor | 0.5 µM | remaining activity | 92.1%
